In ChEMBL document CHEMBL4118046, “Chemistry of Renieramycins. 17. A New Generation of Renieramycins: Hydroquinone 5-O-Monoester Analogues of Renieramycin M as Potential Cytotoxic Agents against Non-Small-Cell Lung Cancer Cells” (J Nat Prod, 2017):

How the values were obtained:
NCI-H292 = test: Cytotoxicity against human NCI-H292 cells after 72 hrs by MTT assay; assay type: functional, cell-based; conditions: NCI-H292, 72 h
How it was run: (§1)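 Metastatic human NSCLC lines H292 and H460, obtained from ATCC, were tested for viability by MTT assay following a previously published protocol. Cisplatin and doxorubicin served as positive controls. IC50 values are reported.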

NCI-H460 = test: Cytotoxicity against human NCI-H460 cells after 72 hrs by MTT assay; assay type: functional, cell-based; conditions: NCI-H460, 72 h; how it was run: as §1

Row | SMILES | IC50 (NCI-H292) [nM] | IC50 (NCI-H460) [nM]
1 | C/C=C(/C)C(=O)OC[C@H]1c2c(c(O)c(C)c3c2OCO3)C[C@H]2[C@H]3C4=C(C[C@H]([C@H](C#N)N12)N3C)C(=O)C(C)=C(OC)C4=O | 61 | 36
2 | C/C=C(/C)C(=O)OC[C@H]1c2c(O)c(OC)c(C)c(OC(=O)CNC(=O)OC(C)(C)C)c2C[C@H]2[C@H]3C4=C(C[C@H]([C@H](C#N)N12)N3C)C(=O)C(C)=C(OC)C4=O | 10 | 6
3 | C/C=C(/C)C(=O)OC[C@H]1c2c(O)c(OC)c(C)c(OC(=O)OC)c2C[C@H]2[C@H]3C4=C(C[C@H]([C@H](C#N)N12)N3C)C(=O)C(C)=C(OC)C4=O | 11 | 14
4 | C/C=C(/C)C(=O)OC[C@H]1c2c(O)c(OC)c(C)c(OC(=O)c3ccc4ncccc4c3)c2C[C@H]2[C@H]3C4=C(C[C@H]([C@H](C#N)N12)N3C)C(=O)C(C)=C(OC)C4=O | 54 | 45
5 | C/C=C(/C)C(=O)OC[C@H]1c2c(O)c(OC)c(C)c(OC(=O)c3ccncc3)c2C[C@H]2[C@H]3C4=C(C[C@H]([C@H](C#N)N12)N3C)C(=O)C(C)=C(OC)C4=O | 20 | 11
6 | C/C=C(/C)C(=O)OC[C@H]1c2c(O)c(OC)c(C)c(OC(=O)c3cccnc3)c2C[C@H]2[C@H]3C4=C(C[C@H]([C@H](C#N)N12)N3C)C(=O)C(C)=C(OC)C4=O | 59 | 20
7 | C/C=C(/C)C(=O)OC[C@H]1c2c(O)c(OC)c(C)c(OC(=O)c3cnc4ccccc4c3)c2C[C@H]2[C@H]3C4=C(C[C@H]([C@H](C#N)N12)N3C)C(=O)C(C)=C(OC)C4=O | 111 | 22
8 | C/C=C(/C)C(=O)OC[C@H]1c2c(O)c(OC)c(C)c(OC(C)=O)c2C[C@H]2[C@H]3C4=C(C[C@H]([C@H](C#N)N12)N3C)C(=O)C(C)=C(OC)C4=O | 3 | 3.6
9 | C/C=C(/C)C(=O)OC[C@H]1c2c(O)c(OC)c(C)c(O)c2C[C@H]2[C@H]3c4c(O)c(OC)c(C)c(O)c4C[C@H]([C@H](C#N)N12)N3C | 1.7 | 1.1
10 | C/C=C(/C)C(=O)OC[C@H]1c2c(c(OC(C)=O)c(C)c(OC)c2OC(C)=O)C[C@H]2[C@H]3C4=C(C[C@H]([C@H](C#N)N12)N3C)C(=O)C(C)=C(OC)C4=O | 28 | 25
11 | COc1cc2c(cc1O)CCN[C@]21CS[C@@H]2c3c(OC(C)=O)c(C)c4c(c3[C@H](COC1=O)N1[C@@H]2[C@H]2c3c(cc(C)c(OC)c3O)C[C@H]([C@@H]1C#N)N2C)OCO4 | 1.6 | 1.2
12 | C/C=C(/C)C(=O)OC[C@H]1C2=C(C[C@H]3[C@H]4C5=C(C[C@@H]([C@H](C#N)N13)N4C)C(=O)C(C)=C(OC)C5=O)C(=O)C(C)=C(OC)C2=O [RENIERAMYCIN M] | 24 | 6.5
13 | C/C=C(/C)C(=O)OC[C@H]1c2c(O)c(OC)c(C)c(OC(=O)CC)c2C[C@H]2[C@H]3C4=C(C[C@H]([C@H](C#N)N12)N3C)C(=O)C(C)=C(OC)C4=O | 2.3 | 5.1
14 | COC1=C(C)C(=O)C2=C(C1=O)[C@@H]1[C@@H]3CC4=C(C(=O)C(OC)=C(C)C4=O)[C@H](CO)N3[C@@H](C#N)[C@@H](C2)N1C | 217 | 164
15 | C/C=C(/C)C(=O)OC[C@H]1c2c(O)c(OC)c(C)c(OC(=O)c3ccc(Br)cc3)c2C[C@H]2[C@H]3C4=C(C[C@H]([C@H](C#N)N12)N3C)C(=O)C(C)=C(OC)C4=O | 21 | 14
16 | C/C=C(/C)C(=O)OC[C@H]1c2c(O)c(OC)c(C)c(OC(=O)CCC)c2C[C@H]2[C@H]3C4=C(C[C@H]([C@H](C#N)N12)N3C)C(=O)C(C)=C(OC)C4=O | 6.7 | 5.6
17 | C/C=C(/C)C(=O)OC[C@H]1c2c(O)c(OC)c(C)c(OC(=O)c3ccccn3)c2C[C@H]2[C@H]3C4=C(C[C@H]([C@H](C#N)N12)N3C)C(=O)C(C)=C(OC)C4=O | 103 | 26
18 | C/C=C(/C)C(=O)OC[C@H]1c2c(O)c(OC)c(C)c(OC(=O)/C=C/c3cccnc3)c2C[C@H]2[C@H]3C4=C(C[C@H]([C@H](C#N)N12)N3C)C(=O)C(C)=C(OC)C4=O | 57 | 52
19 | C/C=C(/C)C(=O)OC[C@H]1c2c(O)c(OC)c(C)c(OC(=O)CCCC)c2C[C@H]2[C@H]3C4=C(C[C@H]([C@H](C#N)N12)N3C)C(=O)C(C)=C(OC)C4=O | 36 | 26
20 | C/C=C(/C)C(=O)OC[C@H]1c2c(O)c(OC)c(C)c(OC(=O)CCCCC)c2C[C@H]2[C@H]3C4=C(C[C@H]([C@H](C#N)N12)N3C)C(=O)C(C)=C(OC)C4=O | 16 | 15
21 | C/C=C(/C)C(=O)OC[C@H]1c2c(O)c(OC)c(C)c(OC(=O)[C@H](C)NC(=O)OC(C)(C)C)c2C[C@H]2[C@H]3C4=C(C[C@H]([C@H](C#N)N12)N3C)C(=O)C(C)=C(OC)C4=O | 24 | 16
22 | C/C=C(/C)C(=O)OC[C@H]1c2c(O)c(OC)c(C)c(OC=O)c2C[C@H]2[C@H]3C4=C(C[C@H]([C@H](C#N)N12)N3C)C(=O)C(C)=C(OC)C4=O | 12 | 9.7
23 | C/C=C(/C)C(=O)OC[C@H]1c2c(O)c(OC)c(C)c(OC(=O)/C=C/c3ccc(F)cc3)c2C[C@H]2[C@H]3C4=C(C[C@H]([C@H](C#N)N12)N3C)C(=O)C(C)=C(OC)C4=O | 63 | 17
24 | C/C=C(/C)C(=O)OC[C@H]1c2c(O)c(OC)c(C)c(OC(=O)c3ccc(-c4ccccc4)cc3)c2C[C@H]2[C@H]3C4=C(C[C@H]([C@H](C#N)N12)N3C)C(=O)C(C)=C(OC)C4=O | 71 | 54
25 | COc1cccc2c1C(=O)c1c(O)c3c(c(O)c1C2=O)C[C@@](O)(C(=O)CO)C[C@@H]3O[C@H]1C[C@H](N)[C@H](O)[C@H](C)O1 [DOXORUBICIN] | 351 | 34
26 | C/C=C(/C)C(=O)OC[C@H]1c2c(O)c(OC)c(C)c(OC(=O)/C=C/c3ccccc3)c2C[C@H]2[C@H]3C4=C(C[C@H]([C@H](C#N)N12)N3C)C(=O)C(C)=C(OC)C4=O | 12 | 11
